Experiment [1] has as its target T1, Protein deacetylase HDAC6 (Homo sapiens) (UniProt Q9UBN7).
T1 sequence (whole entry): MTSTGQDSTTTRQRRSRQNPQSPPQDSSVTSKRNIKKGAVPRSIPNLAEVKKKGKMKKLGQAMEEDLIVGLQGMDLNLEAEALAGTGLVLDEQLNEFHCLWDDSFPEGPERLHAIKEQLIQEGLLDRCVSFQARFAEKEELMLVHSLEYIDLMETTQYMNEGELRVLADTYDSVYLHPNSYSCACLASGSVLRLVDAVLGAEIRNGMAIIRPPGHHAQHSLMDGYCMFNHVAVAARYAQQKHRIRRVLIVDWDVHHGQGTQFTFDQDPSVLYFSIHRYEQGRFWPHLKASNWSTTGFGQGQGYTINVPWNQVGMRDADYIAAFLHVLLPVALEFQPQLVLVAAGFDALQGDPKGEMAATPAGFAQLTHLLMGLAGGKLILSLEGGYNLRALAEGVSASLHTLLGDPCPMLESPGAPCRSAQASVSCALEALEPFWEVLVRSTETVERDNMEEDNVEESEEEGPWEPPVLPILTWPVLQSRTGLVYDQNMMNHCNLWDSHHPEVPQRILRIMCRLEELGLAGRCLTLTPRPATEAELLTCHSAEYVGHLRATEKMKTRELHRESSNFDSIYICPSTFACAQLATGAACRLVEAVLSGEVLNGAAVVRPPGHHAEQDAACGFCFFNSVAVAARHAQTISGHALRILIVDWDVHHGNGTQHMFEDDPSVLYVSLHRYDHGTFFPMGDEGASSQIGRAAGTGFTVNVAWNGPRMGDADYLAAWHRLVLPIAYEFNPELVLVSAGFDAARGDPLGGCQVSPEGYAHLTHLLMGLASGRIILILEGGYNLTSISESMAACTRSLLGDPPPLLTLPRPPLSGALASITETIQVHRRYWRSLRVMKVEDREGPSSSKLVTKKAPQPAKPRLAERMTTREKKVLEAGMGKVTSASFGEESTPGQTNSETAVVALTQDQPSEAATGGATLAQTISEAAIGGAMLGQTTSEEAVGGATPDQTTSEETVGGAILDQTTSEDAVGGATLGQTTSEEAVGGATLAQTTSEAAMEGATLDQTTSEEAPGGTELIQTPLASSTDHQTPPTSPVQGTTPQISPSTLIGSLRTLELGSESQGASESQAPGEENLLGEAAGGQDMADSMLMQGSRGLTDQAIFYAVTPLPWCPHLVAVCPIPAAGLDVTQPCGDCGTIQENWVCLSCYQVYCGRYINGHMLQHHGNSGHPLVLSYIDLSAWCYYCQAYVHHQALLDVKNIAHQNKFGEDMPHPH
The experiment is described as follows: Inhibition of N-terminal GST tagged human recombinant HDAC6 (1 to 1215 residues) expressed in Sf9 insect cells using Z-Lys(Ac)-AMC as fluorogenic substrate at 10 uM preincubated for 60 mins followed by substrate addition and measured after 90 mins by microplate reader analysis relative to control. The following applies: time 150.0 min. Summed up: (§1)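 Human recombinant enzyme was preincubated with 3-fold inhibitor dilutions for 60 min at 25 °C in Tris-HCl pH 8.0 buffer with BSA. ZMAL (75 μM solution) was then added, and the mix was incubated 90 min at 37 °C (max 1% DMSO). Trypsin was added for 30 min at 37 °C, and fluorescence was read at ex 355/em 460. Tested at least twice in duplicate.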

The target of experiment [2] is Histone deacetylase 4 (Homo sapiens) (UniProt P56524). The experiment is described as follows: Inhibition of N-terminal GST-tagged/C-terminal His-tagged human HDAC4 (627 to 1084 residues) expressed in Sf9 insect cells using Boc-Lys(Tfa)-AMC as fluorogenic substrate at 10 uM preincubated for 60 mins followed by substrate addition and measured after 90 mins by microplate reader analysis relative to control. The following applies: time 150.0 min. The method, boiled down:
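Recombinant human HDAC4 was preincubated with inhibitor for 60 min at 25 °C in Tris-HCl pH 8.0/BSA buffer. Boc-Lys(Tfa)-AMC (42.86 μM solution) was then added for 90 min at 37 °C, followed by trypsin for 30 min at 37 °C. Fluorescence was read at ex 355/em 460. Tested at least twice in duplicate.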

Experiment [3] deals with Histone deacetylase 3/Nuclear receptor corepressor 2 (HDAC3/NCoR2) (Homo sapiens) (UniProt O15379+Q9Y618). The experiment is described as follows: Inhibition of C-terminal His-tagged human HDAC3 (1 to 428 residues)/N-terminal GST tagged human NcoR2 (395 to 489 residues) expressed in Sf9 insect cells using Z-Lys(Ac)-AMC as fluorogenic substrate at 10 uM preincubated for 60 mins followed by substrate addition and measured after 90 mins by microplate reader analysis relative to control. To be noted: time 150.0 min. Summed up:
as §1

Experiment [4] concerns the target Histone deacetylase 1 (Homo sapiens) (UniProt Q13547). In words: Inhibition of C-terminal 6His/FLAG tagged human recombinant HDAC1 (1 to 482 residues) […] expressed in Sf9 insect cells using Z-Lys(Ac)-AMC as fluorogenic substrate at 10 uM preincubated for 60 mins followed by substrate addition and measured after 90 mins by microplate reader analysis relative to control. To be noted: time 150.0 min. The method, boiled down: as §1

The target of experiment [5] is Histone deacetylase 2 (Homo sapiens) (UniProt Q92769). In words: Inhibition of C-terminal 6His-tagged human recombinant HDAC2 (1 to 488 residues) expressed in Sf9 insect cells using Z-Lys(Ac)-AMC as fluorogenic substrate at 10 uM preincubated for 60 mins followed by substrate addition and measured after 90 mins by microplate reader analysis relative to control. To be noted: time 150.0 min. Summed up: as §1

Experiment [6] addresses T2, Protein deacetylase HDAC6 (Homo sapiens, UniProt Q9UBN7).
T2 sequence (Q9UBN7 whole entry): T1 sequence (whole entry)
The experiment is described as follows: Inhibition of N-terminal GST tagged human recombinant HDAC6 (1 to 1215 residues) expressed in Sf9 insect cells using Z-Lys(Ac)-AMC as fluorogenic substrate preincubated for 60 mins followed by substrate addition and measured after 90 mins by microplate reader analysis.

Experimental findings from ChEMBL document CHEMBL5365542, “Difluoromethyl-1,3,4-oxadiazoles Are Selective, Mechanism-Based, and Essentially Irreversible Inhibitors of Histone Deacetylase 6” (J Med Chem, 2023) are described below.

For orientation: inhibition means the share of the control response that was lost under treatment. Broadly, the IC50 is the midpoint of a concentration-inhibition curve.

Chain of Histone deacetylase 4 (Homo sapiens) (P56524 whole entry, the tested form may be a part): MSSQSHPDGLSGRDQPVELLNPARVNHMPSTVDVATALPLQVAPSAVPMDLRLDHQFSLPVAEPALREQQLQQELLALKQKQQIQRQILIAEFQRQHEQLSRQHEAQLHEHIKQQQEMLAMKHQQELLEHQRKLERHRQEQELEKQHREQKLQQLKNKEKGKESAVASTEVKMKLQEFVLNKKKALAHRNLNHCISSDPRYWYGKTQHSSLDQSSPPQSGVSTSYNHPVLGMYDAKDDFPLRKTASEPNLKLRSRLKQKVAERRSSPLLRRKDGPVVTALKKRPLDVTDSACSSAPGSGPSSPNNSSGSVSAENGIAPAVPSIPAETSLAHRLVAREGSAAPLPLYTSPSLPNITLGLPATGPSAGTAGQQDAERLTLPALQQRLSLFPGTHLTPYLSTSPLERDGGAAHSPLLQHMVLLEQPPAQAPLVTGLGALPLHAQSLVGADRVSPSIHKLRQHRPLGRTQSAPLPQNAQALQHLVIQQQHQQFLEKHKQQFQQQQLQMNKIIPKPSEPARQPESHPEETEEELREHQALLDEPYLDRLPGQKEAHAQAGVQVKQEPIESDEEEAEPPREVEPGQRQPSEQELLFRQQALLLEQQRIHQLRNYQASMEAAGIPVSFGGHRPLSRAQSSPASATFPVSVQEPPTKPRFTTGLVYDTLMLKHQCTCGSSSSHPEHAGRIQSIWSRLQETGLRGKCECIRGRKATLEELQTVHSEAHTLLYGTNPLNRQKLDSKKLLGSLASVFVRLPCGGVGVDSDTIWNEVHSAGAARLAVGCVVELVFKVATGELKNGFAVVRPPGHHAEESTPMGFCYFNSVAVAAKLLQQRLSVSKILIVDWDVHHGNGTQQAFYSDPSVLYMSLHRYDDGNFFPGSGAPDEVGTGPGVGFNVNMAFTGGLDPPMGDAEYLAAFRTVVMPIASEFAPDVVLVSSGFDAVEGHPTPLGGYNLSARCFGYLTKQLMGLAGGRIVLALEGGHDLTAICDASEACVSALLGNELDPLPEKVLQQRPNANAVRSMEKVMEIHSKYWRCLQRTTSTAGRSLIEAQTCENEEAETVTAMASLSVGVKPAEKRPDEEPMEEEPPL
Chain of Histone deacetylase 1 (Homo sapiens) (Q13547 whole entry, the tested form may be a part): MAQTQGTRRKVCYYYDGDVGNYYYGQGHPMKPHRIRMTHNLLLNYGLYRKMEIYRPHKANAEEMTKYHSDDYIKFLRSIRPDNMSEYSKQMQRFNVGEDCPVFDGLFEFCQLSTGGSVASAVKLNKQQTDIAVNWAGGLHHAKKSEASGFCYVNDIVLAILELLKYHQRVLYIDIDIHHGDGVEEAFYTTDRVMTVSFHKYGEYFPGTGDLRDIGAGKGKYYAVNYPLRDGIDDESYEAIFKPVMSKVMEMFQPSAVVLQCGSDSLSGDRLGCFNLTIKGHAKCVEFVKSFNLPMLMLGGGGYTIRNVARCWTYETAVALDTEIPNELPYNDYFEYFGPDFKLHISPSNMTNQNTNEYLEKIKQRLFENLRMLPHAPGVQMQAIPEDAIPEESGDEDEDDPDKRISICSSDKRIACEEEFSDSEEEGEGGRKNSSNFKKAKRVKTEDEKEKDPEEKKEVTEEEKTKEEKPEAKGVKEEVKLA
Chain of Histone deacetylase 2 (Homo sapiens) (Q92769 whole entry, the tested form may be a part): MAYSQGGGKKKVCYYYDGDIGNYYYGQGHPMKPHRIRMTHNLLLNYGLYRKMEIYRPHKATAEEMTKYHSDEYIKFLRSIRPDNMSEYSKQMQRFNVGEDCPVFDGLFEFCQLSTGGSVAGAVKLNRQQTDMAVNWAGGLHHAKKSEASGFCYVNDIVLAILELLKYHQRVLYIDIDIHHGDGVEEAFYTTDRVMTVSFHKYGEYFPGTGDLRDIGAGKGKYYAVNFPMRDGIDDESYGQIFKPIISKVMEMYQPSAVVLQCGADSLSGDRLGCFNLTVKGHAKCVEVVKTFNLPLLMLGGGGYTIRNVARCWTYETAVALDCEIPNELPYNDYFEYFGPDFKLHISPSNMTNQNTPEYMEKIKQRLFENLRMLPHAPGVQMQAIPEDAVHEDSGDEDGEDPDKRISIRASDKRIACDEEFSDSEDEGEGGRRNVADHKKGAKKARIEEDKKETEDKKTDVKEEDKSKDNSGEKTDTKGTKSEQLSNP

As to `O=C(NNC(=O)C(F)F)c1cnc(NCc2ccccc2)nc1`, in experiment [1], the inhibition was under 15%.

Take `CCCCN(Cc1ccc(-c2nnc(C(F)F)o2)cc1)C(=O)Nc1ccccc1`: the inhibition in experiment [1] was 76%; in experiment [2], under 15%; in experiment [3], under 15%; in experiment [4], under 15%; in experiment [5] it was under 15%.

Take `COc1ccc(CNc2ncc(-c3nnc(C(F)F)o3)cn2)cc1`: the inhibition in experiment [2], in experiment [3], in experiment [4] and in experiment [5] was under 15% each time. Further, in experiment [6], the IC50 was 337 nM.

`FC(F)c1nnc(-c2ccccc2)o1`: the inhibition in experiment [1], in experiment [2], in experiment [3], in experiment [4] and in experiment [5] was under 15% throughout.

`FCc1nnc(-c2cnc(NCc3ccccc3)nc2)o1`: the inhibition in experiment [1] was 54%.

As to `NNC(=O)c1cnc(NCc2ccccc2)nc1`, the inhibition in experiment [1] is 30%.

As for `Cc1nnc(-c2cnc(NCc3ccccc3)nc2)o1`, the inhibition in experiment [1] is under 15%.

As for `CN(C)c1ccc(C(=O)N(CC(=O)NCc2ccccc2)Cc2ccc(-c3nnc(C(F)F)o3)cc2)cc1`, the inhibition in experiment [1] was 27%; in experiment [2], under 15%; in experiment [3], under 15%; in experiment [4] it was under 15%; in experiment [5], under 15%.

For the compound `CCCCN(Cc1ccc(-c2nnc(C(F)F)o2)cc1)C(=O)c1ccccc1`, the inhibition in experiment [1] was 75%; in experiment [2] it was under 15%; in experiment [3] it was under 15%; in experiment [4], under 15%; in experiment [5], under 15%.

As to `FC(F)c1nnc(-c2cncnc2)o1`, the inhibition was 56% in experiment [1]; under 15% in experiment [2]; under 15% in experiment [3]; under 15% in experiment [4]; under 15% in experiment [5].

With `Cc1ccc(-c2nnc(C(F)F)o2)cn1`, the inhibition in experiment [1] is 39%; in experiment [2], under 15%; in experiment [3], under 15%; in experiment [4], under 15%; in experiment [5] it was under 15%.
